From article PMC2266618 (The Journal of General Physiology, 2005)

What was measured:
homomeric ASIC1a = target: T1, homomeric ASIC1a (Rattus norvegicus, UniProt P55926); assay: Direct opening of ASIC1a channels by PcTx1; assay type: cell-based; conditions: 100 μM amiloride
T1 sequence (P55926 1-526): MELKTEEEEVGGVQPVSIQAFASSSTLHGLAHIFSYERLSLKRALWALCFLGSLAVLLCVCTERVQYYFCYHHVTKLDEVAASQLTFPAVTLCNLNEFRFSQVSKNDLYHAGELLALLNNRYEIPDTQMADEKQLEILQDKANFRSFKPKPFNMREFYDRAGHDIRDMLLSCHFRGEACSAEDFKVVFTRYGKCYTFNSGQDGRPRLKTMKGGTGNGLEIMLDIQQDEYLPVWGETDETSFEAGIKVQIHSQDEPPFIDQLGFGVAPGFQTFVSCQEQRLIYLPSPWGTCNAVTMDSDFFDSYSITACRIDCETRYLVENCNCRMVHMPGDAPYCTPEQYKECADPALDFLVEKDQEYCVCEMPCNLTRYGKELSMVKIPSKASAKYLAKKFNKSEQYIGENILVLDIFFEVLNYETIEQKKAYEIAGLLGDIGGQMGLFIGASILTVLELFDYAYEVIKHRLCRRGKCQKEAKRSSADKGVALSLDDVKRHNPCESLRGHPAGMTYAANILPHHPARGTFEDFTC
How it was run: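 Rat ASIC1a cRNA (0.01 ng) injected into stage V-VI Xenopus oocytes, kept 2-4 d in OR-2 (pH 7.3); whole-cell currents at -70 mV. The conditioning solution was switched from 1.8 to 0.1 mM Ca2+ (with 0.1 mM flufenamic acid) at pH 7.35, together with 100 nM test peptide toxin in 0.05% BSA. The transient inward current was tested with 100 µM amiloride.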

ASIC1a = conditions: ref Diochot et al., 2004; cited from earlier work
ASIC3 = conditions: ref Diochot et al., 2004, cited from earlier work

| block of PcTx1-elicited currents by amiloride (homomeric ASIC1a; 100 nM PcTx1 coapplied with pH 7.1, n = 3) | block of PcTx1-elicited currents by amiloride (homomeric ASIC1a; 100 nM PcTx1 with 0.1 mM Ca2+ at pH 7.35, n = 4) | Compound | inhibition of ASIC1a (ASIC1a) | inhibition of ASIC3 (ASIC3; inhibition during steady state (at pH 7.4)) | affinity of the interaction with ASIC3 (ASIC3) |
| --- | --- | --- | --- | --- | --- |
| could be blocked | could be blocked | N=C(N)NC(=O)c1nc(Cl)c(N)nc1N [amiloride] |  |  |  |
|  |  | APETx2 | does not inhibit | inhibits | nanomolar affinity |
